Source: ChEMBL document CHEMBL4680121, “Development of (4-methoxyphenyl)-1H-tetrazol-5-amine regioisomers as a new class of selective antitubercular agents” (Eur J Med Chem, 2020)

Tests used:
[1] = tested on: Mycobacterium tuberculosis; assay: Potentiation of ethambutol-induced antimycobacterial activity against Mycobacterium tuberculosis Spec.192 assessed as fold decrease in ethambutol MIC at 1/2X MIC incubated for 14 days in presence of ethambutol by MABA method; type: functional; details: time 14 day
How it was run: (§1)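 Combination assay in Middlebrook 7H9 broth with 10% OADC. The reference drug (INH, RMP, SM or EMB) was varied from 1 to 1/32 of its MIC, and the test derivative was fixed at 1/2 its own MIC. Single-agent MICs were determined first by MABA. Inoculum was 1 McFarland, with 14 days of incubation at 37 °C. The endpoint was the lowest reference-drug concentration that inhibited growth.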

[2] = tested on: A549; assay: Cytotoxicity against human A549 cells assessed as LDH release at 100 uM incubated for 72 hrs by LDH assay; type: cell-based; details: a549, 72 h
How it was run: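 LDH release measured with a kit after 72 h exposure to 100 μM compound. Cells were seeded at 1×10^4 per well in DMEM or EMEM with 2% FBS. Absorbance was read at 490 nm. Release (%) = (A sample − A low control)/(A high control − A low control) × 100, with the Triton X-100 (1%) control taken as 100% release. Values are mean ± SD of three independent experiments run in triplicate.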

[3] = tested on: Mycobacterium tuberculosis; assay: Potentiation of rifampicin-induced antimycobacterial activity against Mycobacterium tuberculosis H37Rv ATCC 25618 assessed as fold decrease in rifampicin MIC at 1/2X MIC incubated for 14 days in presence of rifampicin by MABA method; type: functional; details: time 14 day; how it was run: as §1
[4] = tested on: V79; assay: Cytotoxicity against Chinese Hamster V79 cells assessed as reduction in cell viability at 100 uM measured after 72 hrs by MTT assay; type: cell-based, Cricetulus griseus; details: v79, 72 h
How it was run: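 MTT viability assay on cells grown in DMEM with 10% heat-inactivated FBS, penicillin/streptomycin and 20 mM HEPES at 37 °C/5% CO2. Cells were seeded at 1×10^4 per well and allowed to adhere for 24 h, then the medium was refreshed. Compounds were added at 20–140 μM for 72 h at 37 °C, followed by MTT (0.5 mg/mL in serum-free medium) for 4 h. Untreated cells served as control. IC50 is the concentration giving 50% growth inhibition versus control.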

[5] = tested on: Mycobacterium tuberculosis; assay: Antitubercular activity against Mycobacterium tuberculosis Spec.192 assessed as streptomycin MIC incubated for 14 days in presence of streptomycin by MABA method; type: functional; details: Mycobacterium tuberculosis, 192, 336 h; time 14 day
How it was run: (§2)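 In Middlebrook 7H9 with 10% OADC, the reference drug (INH, RMP, SM or EMB) at 1 to 1/32 of its MIC alone was mixed with the test derivative fixed at 1/2 its MIC. 4 ml samples were inoculated with McFarland 1 suspension and incubated 14 days at 37 °C. MIC is the lowest drug concentration in combination that inhibited growth.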

[6] = tested on: Mycobacterium tuberculosis; assay: Potentiation of rifampicin-induced antimycobacterial activity against Mycobacterium tuberculosis Spec.192 assessed as fold decrease in rifampicin MIC at 1/2X MIC incubated for 14 days in presence of rifampicin by MABA method; type: functional; details: time 14 day; how it was run: as §1
[7] = tested on: Mycobacterium tuberculosis; assay: Potentiation of ethambutol-induced antimycobacterial activity against Mycobacterium tuberculosis H37Rv ATCC 25618 assessed as fold decrease in ethambutol MIC at 1/2X MIC incubated for 14 days in presence of ethambutol by MABA method; type: functional; details: time 14 day; how it was run: as §1
[8] = tested on: Mycobacterium tuberculosis; assay: Antitubercular activity against Mycobacterium tuberculosis Spec.192 assessed as rifampicin MIC incubated for 14 days in presence of rifampicin by MABA method; type: functional; details: Mycobacterium tuberculosis, 192, 336 h; time 14 day; how it was run: as §2

SMILES | fold change (FC) [1] | Activity [2] | fold change (FC) [3] | Activity [4] | MIC [5] | fold change (FC) [6] | fold change (FC) [7] | MIC [8]
COc1ccc(-n2nnnc2Nc2cccc(Br)c2)cc1 | 2 | Non-Toxic | 2 | Non-Toxic | 0.25 µg/mL | 2 | 2 | 0.25 µg/mL
COc1ccc(-n2nnnc2Nc2ccc(Br)cc2)cc1 |  | Non-Toxic |  | Non-Toxic | 0.25 µg/mL |  |  | 0.25 µg/mL
